# The list is not random: actives were taken first. Their share in the collection is about 3.8%.
# KCNQ1 pot = potentiators or activators of KCNQ1 channel, primary screen, cell-based, thallium flux, high-throughput | CHO-K1 KCNQ1, thallium flux FluxOR fluorescence; hits give high values | B-score at 10 µM | hit rate 0.35% among 310,000 | AID 2648, 2010;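 active means fluorescence ratio B-score, a plate-corrected score, at least three library SD, with initial intensity B-score within 5 SD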
#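 assay system = CHO-K1 cells stably expressing KCNQ1 | medium = assay buffer, equal DMSO in all wells | timing = 37 °C overnight plating, 90-min dark dye load, 20-min compound pretreatment | measured by = kinetic FluxOR thallium fluorescence, 10-s 1-Hz baseline, 110-s post-stimulus read | measure = fluorescence change relative to baseline, converted to B score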
# KCNK3 inh = human KCNK3 channel inhibitors, primary screen, CHO cells, FluxOR thallium flux, B-score | Potassium channel subfamily K member 3 (Homo sapiens), O14649 | FluxOR fluorescence; hits give low values | B-score at 10 µM | hit rate 0.84% among 340,000 | AID 602410, 2012;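 active means B-score under library mean minus 4 SD, starting fluorescence ratio at most library mean plus 5 SD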;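 further: more negative B-score means stronger inhibition of thallium flux through KCNK3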
# Target sequence (O14649 whole entry, looked up): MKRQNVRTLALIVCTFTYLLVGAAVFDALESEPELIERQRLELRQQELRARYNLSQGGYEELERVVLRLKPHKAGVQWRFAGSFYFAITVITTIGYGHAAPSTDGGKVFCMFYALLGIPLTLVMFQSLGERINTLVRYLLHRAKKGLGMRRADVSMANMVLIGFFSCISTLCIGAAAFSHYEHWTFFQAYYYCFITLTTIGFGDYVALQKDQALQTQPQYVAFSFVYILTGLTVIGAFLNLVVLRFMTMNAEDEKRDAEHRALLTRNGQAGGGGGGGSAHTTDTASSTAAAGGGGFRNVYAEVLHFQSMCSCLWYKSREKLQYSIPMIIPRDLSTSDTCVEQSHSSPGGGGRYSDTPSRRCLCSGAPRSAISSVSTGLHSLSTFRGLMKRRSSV
# hERG protect = hERG rescue from dofetilide block, primary screen, cell-based, CHO-hERG, FluxOR thallium flux, dofetilide IC70 | Voltage-gated inwardly rectifying potassium channel KCNH2 (Homo sapiens), Q12809 | dofetilide IC70 present | activation (rescue from dofetilide block), less the hit threshold, % at 10 µM | hit rate 0.51% among 310,000;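 active means activation above the mean of controls blocked by dofetilide plus 5 SD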;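 further: thallium influx through hERG after potassium depolarization seen as dye fluorescence rise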
# KCNK9 block = KCNK9 potassium channel inhibitors, primary screen, HEK293 cells, thallium flux | FluxOR thallium flux fluorescence; hits give low values | B-score at 10 µM | hit rate 1.2% among 310,000 | AID 488922, 2010;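 active means ratio B-score over 3 SD below the library mean, with starting fluorescence within 5 SD of its mean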;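 further: negative B-score means less thallium flux so channel inhibition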
# KCNQ1 inh = inhibitors of human KCNQ1 channel, primary screen, cell-based, thallium flux, high-throughput; Potassium voltage-gated channel subfamily KQT member 1 (Homo sapiens), P51787; CHO-K1 KCNQ1, FluxOR thallium flux fluorescence; hits give high values; B-score at 10 µM; hit rate 1.3% among 310,000; AID 2642, 2010;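 active means compounds whose thallium flux B-score, printed positive for inhibition, exceeds three library SD while starting fluorescence stays within three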;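 further: channel opened by potassium depolarization with thallium stimulus after 20 min compound exposure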
# Kir21 block = inhibitors of mouse Kir2.1 inward-rectifier potassium channel; Inward rectifier potassium channel 2 (Mus musculus), P35561; B-score at 10 µM; hit rate 0.85% among 310,000; AID 1672, 2009; HEK293-Kir2.1, FluxOR thallium flux fluorescence; hits give low values;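 active means fluorescence ratio B-score at or below minus 3 SD of library scores, with starting-brightness B-score within 2 SD, cut at about -4.2 in these data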;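 further: channel flux triggered by added potassium and thallium sulfate stimulus; B-score of peak minus minimum fluorescence over baseline after thallium stimulus; more negative B-score means stronger Kir2.1 block with less thallium influx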
# * = called active by the depositor; i = inactive; nt = no result shown.
SMILES,KCNQ1 pot,KCNK3 inh,hERG protect,KCNK9 block,KCNQ1 inh,Kir21 block
O=S(=O)(NCc1csc(-c2cccs2)n1)c1cccc(C(F)(F)F)c1,i,i,-6,i,i,-11*
Cc1cccc(CN(CC(=O)N/N=C/c2ccco2)S(=O)(=O)c2ccc(Cl)cc2)c1,i,i,-12,i,9*,2
CCCCS(=O)(=O)/C=C\C=C/S(=O)(=O)CCCC,14*,i,-12,i,i,-1.7
COc1cccc(CN(C)CC(=O)Nc2cccc(S(N)(=O)=O)c2)c1OC,i,i,2,i,i,-1.8
C/C(=N\NC(=O)COc1cccc(C)c1)c1ccc2ccccc2c1O,i,i,-14,i,i,0.37
COC(=O)c1[nH]c2ccc(C)cc2c1NS(=O)(=O)c1ccc(F)cc1,i,i,-14,i,i,-5.3*
O=C(Nc1cc(C(F)(F)F)ccc1Cl)C(Sc1nnc(-c2cccs2)o1)c1ccccc1 (stereo not given),i,i,-13,i,6*,-1.9
CCOc1ccc(CC(=O)C2=C(N3CCOCC3)CC(C)(C)CC2=O)cc1OCC,i,i,0,i,i,-2.1
Cc1ccc(S(=O)(=O)Nc2cccnc2Oc2ccc(Cl)cc2)cc1,i,i,-11,i,i,-5*
Cc1cccc(N(CC(=O)N/N=C/c2ccc(C(=O)O)cc2)S(=O)(=O)c2ccccc2)c1C,i,i,-3,i,i,2.2
Cc1ccc(C(=O)OCC(=O)N2CC(C)CC(C)C2)cc1S(=O)(=O)N1CCOCC1 (stereo not given),i,i,-9,i,i,0.17
CCOC(=O)c1sc(N(Cc2ccccc2)C(=O)CSc2ncn[nH]2)nc1C,i,i,-6,i,i,-0.09
CC(CCc1ccccc1)NC(=O)c1ccc(NC(=O)c2cccc(Br)c2)cc1 (stereo not given),i,i,-2,-7.4*,i,1.2
CCC(=O)Nc1cccc(-c2csc(-c3ccccc3)n2)c1,i,i,-10,-7.4*,i,0.1
Cn1cnc(C(=O)NCc2ccccc2)c1C(=O)NCc1ccccc1,nt,i,nt,nt,nt,nt
Cc1ccc(NC(=O)N(Cc2cccs2)Cc2cc3cc4c(cc3[nH]c2=O)OCO4)cc1,i,nt,-12,i,i,0.04
O=C1c2ccccc2C(Nc2ccc(-c3nc4ccccc4[nH]3)cc2)N1Cc1ccco1 (stereo not given),i,-11*,-13,i,i,0.48
CCCCn1c(N)c(N(CCOC)C(=O)CSc2nnc(-c3ccco3)n2CC)c(=O)[nH]c1=O,nt,i,nt,nt,nt,nt
CCOC(=O)C1=C(C)NC(=O)C1CC(=O)O (stereo not given),i,i,-2,i,i,0.03
FC(F)(F)c1ccc(Cl)c(N/N=C/c2ccc(N3CCOCC3)s2)c1,i,i,-1,-6.9*,i,0.73
COc1cc(C(=O)N2CCN(S(=O)(=O)c3cccc(F)c3)CC2)ccc1OCC(=O)N1CCOCC1,i,i,-2,i,i,-1.3
CCC(=O)N1N=C(c2cccs2)CC1c1ccc(C)cc1 (stereo not given),i,i,5.1*,i,i,0.8
CCOC(=O)c1c(NC(=O)CSc2nnc3c(Cl)cc(Cl)cn23)sc2c1CCC2,i,i,-8,i,i,-4.3*
CN(CC(CC(=O)Nc1nncs1)c1ccccc1)S(=O)(=O)c1ccc(Br)cc1 (stereo not given),i,i,-14,i,i,-2.8
Cc1cc(C(=O)N2CCCC(N3CCN(c4cccc(Cl)c4)CC3)C2)nn1C (stereo not given),i,i,-6,i,i,0.57
SMILES,KCNQ1 pot,KCNK3 inh,hERG protect,KCNK9 block,KCNQ1 inh,Kir21 block
COc1cccc(-c2nn(-c3ccccc3)cc2CN(C)C(C)c2ccon2)c1 (stereo not given),i,i,-5,i,6*,-0.11
O=C(CCN1Cc2ccccc2C1)c1ccc2c(c1)OCCO2,8*,i,-5,i,i,-2.2
CCCc1nc2ccccc2c(C(=O)OCC(=O)N2CCc3ccccc32)c1CC,i,i,-11,-6.6*,i,-1.3
COc1ccc(/C=C(/C(=O)c2cccs2)N2C=CC=CC2=C(C#N)C#N)cc1,i,i,-29,i,11*,-3.6
CC(C)CN(C(=O)CN(C)CC(=O)Nc1ccccc1C#N)c1c(N)n(CC(C)C)c(=O)[nH]c1=O,nt,i,nt,nt,nt,nt
CSc1ccccc1NC(=S)N/N=C/c1cccn1Cc1ccc(F)cc1,i,i,-1,-7.9*,i,-2.7
O=C(Cc1ccc(NC(=O)C2CCN(C(=O)C3CCCCC3)CC2)cc1)Nc1cccc(C(=O)N2CCCCC2)c1,nt,i,nt,nt,nt,nt
COc1ccc(/C(N)=N/OC(=O)c2ccc3c(c2)OCO3)cc1OC,i,i,5.9*,i,i,1.5
C/C(=N\N=C(N)N)c1ccc(Cl)cc1Cl,i,i,-9,i,i,-7.2*
Cc1ccc(C)c(NC(=S)NNC(=O)c2cc3c(s2)CCC(C)C3)c1 (stereo not given),i,i,9.3*,i,i,-1.6
COC(=O)CCC(NS(=O)(=O)OCC(Cl)(Cl)Cl)c1ccccc1 (stereo not given),i,i,-8,i,i,-3.5
Cc1ccc(S(=O)(=O)Oc2ccccc2/C=C2/SC(=O)NC2=O)cc1,i,i,-11,i,9*,-2
C=C(C)C(=O)OCC(O)COc1ccc(C(C)(C)c2ccc(OCC(O)COC(=O)C(=C)C)cc2)cc1 (stereo not given),i,-12*,-19,i,9*,0.17
CCN(CC)c1ccc(/C=N/N2CCN(Cc3ccc(Cl)cc3)CC2)c(O)c1,i,i,-3,i,i,-1.2
O/N=C/c1cc(Br)ccc1OCc1ccc(F)cc1,i,i,-6,i,i,1.2
O=C(NCc1ccc(-c2nc3ccccc3s2)cc1)c1ccco1,i,i,-7,i,i,0.5
Clc1ccccc1COc1ccccc1-c1nnco1,i,i,-10,i,i,0.1
CCOC(=O)CSc1nnc(CNc2ccc(Cl)cc2)n1Cc1ccccc1,i,i,-15,i,8*,-2.5
COc1cc(/C=C2/C(=N)N3C(=NC2=O)SN=C3S(C)(=O)=O)ccc1OS(=O)(=O)c1ccccc1,i,nt,-16,i,i,1.3
CCOC(=O)c1ccc(CN2Cc3ccccc3C2=O)cc1,i,i,-7,i,i,2.8
CC1SCC(NC(=O)c2ccccc2Cl)CS1 (stereo not given),i,i,-8,i,i,-0.47
Cc1ccc(CSC2=NCCN2S(=O)(=O)c2ccc(F)cc2)cc1,i,i,-9,i,i,-3.1
CCCC(=O)c1ccc(-c2ccccc2)cc1,i,i,-1,-7.4*,i,0.01
